Measurements as given in ChEMBL document CHEMBL2150901, “Synthesis and biological activity of tricyclic cycloalkylimidazo-, pyrimido- and diazepinopurinediones” (Eur J Med Chem, 2011).
The source made the active and inactive calls. No cut-off for these calls is given here.

Key:
Mus musculus [1] = assay: Neurotoxicity in F1 albino mouse assessed as minimal motor impairment at 100 mg/kg, ip after 0.5 hrs by rotorod test; assay type: toxicity, organism-based; design: dose 100 mg/kg, route intraperitoneal; conditions: in vivo
Outline: (§1)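 Male albino F-1 mice (18–25 g), groups of 1–5 (rotorod 2–8). Compound given ip as a suspension in 0.5% methylcellulose at 30, 100 and 300 mg/kg. Seizures by maximal electroshock or subcutaneous pentylenetetrazole; neurotoxicity by rotorod. Read at 0.5 and 4 h, with some at 0.25, 1 and 2 h. Value is the minimum active dose, with protected (or toxic)/tested animals.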

Mus musculus [2] = assay: Anticonvulsant activity in F1 albino mouse assessed as protection against maximal electroshock-induced seizures at 300 mg/kg, ip after 0.25 hrs; assay type: functional, organism-based; design: dose 300 mg/kg; outline: as §1
Mus musculus [3] = assay: Neurotoxicity in F1 albino mouse assessed as minimal motor impairment at 300 mg/kg, ip after 0.25 hrs by rotorod test; assay type: toxicity, organism-based; design: dose 300 mg/kg, route intraperitoneal; conditions: in vivo; outline: as §1
[4] = molecular target: T1, Adenosine receptor A1 (Homo sapiens) (UniProt P30542); assay: Displacement of [3H]CCPA from human recombinant adenosine A1 receptor expressed in CHO cells at 10 uM; assay type: cell-based
T1 sequence (whole entry): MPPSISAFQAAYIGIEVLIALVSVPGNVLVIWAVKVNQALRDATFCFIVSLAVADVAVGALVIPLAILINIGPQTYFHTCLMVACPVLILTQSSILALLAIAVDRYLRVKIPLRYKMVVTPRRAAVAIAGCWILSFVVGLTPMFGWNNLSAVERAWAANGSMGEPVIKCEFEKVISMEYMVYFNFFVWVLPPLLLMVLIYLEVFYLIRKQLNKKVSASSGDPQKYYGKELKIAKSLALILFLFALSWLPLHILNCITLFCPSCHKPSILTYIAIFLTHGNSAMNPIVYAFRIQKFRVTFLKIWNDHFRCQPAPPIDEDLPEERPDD
Outline: (§2)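 CHO cell membranes expressing the human receptor. Radioligands: A1 [3H]CCPA; A2B [3H]ZM241385 or [3H]PSB-603; A3 [3H]PSB-11. […] Potent compounds run at 6–7 concentrations spanning 3 orders of magnitude; Ki ± SEM.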

Adenosine receptor A1 [5] = molecular target: T2, Adenosine receptor A1 (Rattus norvegicus, UniProt P25099); assay: Displacement of [3H]CCPA from adenosine A1 receptor in rat brain cortical membrane; assay type: cell membranes
T2 sequence (P25099 whole entry): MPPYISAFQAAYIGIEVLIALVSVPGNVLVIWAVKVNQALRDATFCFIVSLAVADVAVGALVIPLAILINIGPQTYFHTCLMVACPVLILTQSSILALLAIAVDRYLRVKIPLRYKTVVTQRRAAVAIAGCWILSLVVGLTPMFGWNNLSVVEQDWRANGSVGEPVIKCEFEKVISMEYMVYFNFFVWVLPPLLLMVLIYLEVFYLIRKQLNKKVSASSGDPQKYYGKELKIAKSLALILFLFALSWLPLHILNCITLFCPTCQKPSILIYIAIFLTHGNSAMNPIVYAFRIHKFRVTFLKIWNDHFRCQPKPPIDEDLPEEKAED

Adenosine receptor A3 = molecular target: T3, Adenosine receptor A3 (Homo sapiens, UniProt P0DMS8); assay: Displacement of [3H]PSB-11 from human recombinant adenosine A3 receptor expressed in CHO cells; assay type: cell-based
T3 sequence (P0DMS8 whole entry): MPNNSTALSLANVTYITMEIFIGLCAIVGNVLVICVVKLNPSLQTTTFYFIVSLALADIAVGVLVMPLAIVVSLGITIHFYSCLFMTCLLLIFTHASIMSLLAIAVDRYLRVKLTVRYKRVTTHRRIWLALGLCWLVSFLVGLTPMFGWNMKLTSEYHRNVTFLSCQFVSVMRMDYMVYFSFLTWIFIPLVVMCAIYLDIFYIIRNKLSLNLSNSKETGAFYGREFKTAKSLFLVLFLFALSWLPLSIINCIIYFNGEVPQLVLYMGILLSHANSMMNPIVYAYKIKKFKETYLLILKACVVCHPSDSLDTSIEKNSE

Adenosine receptor A2b [6] = molecular target: T4, Adenosine receptor A2b (Homo sapiens, UniProt P29275); assay: Displacement of [3H]ZM241385 from human adenosine A2B receptor expressed in CHO cells; assay type: cell-based
T4 sequence (P29275 whole entry): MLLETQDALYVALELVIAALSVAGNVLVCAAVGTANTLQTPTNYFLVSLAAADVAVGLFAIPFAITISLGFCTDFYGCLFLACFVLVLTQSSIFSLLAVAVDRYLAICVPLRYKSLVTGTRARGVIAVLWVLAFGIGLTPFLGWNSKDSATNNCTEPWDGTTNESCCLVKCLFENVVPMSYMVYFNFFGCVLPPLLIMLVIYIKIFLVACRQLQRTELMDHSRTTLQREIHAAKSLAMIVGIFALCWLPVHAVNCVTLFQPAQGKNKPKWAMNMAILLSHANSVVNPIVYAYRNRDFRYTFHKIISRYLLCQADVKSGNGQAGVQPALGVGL

CHO = assay: Selectivity ratio of Ki for human recombinant adenosine A2A receptor expressed in CHO cells to Ki for adenosine A2A receptor in rat brain striatal membrane; assay type: cell-based
Outline: (§3)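 Ki ratios from radioligand competition binding. Rat A1 used brain cortical membranes and rat A2A used brain striatal membranes. Human A1 and A2A used membranes of CHO cells expressing the receptors. A1 radioligand [³H]CCPA; A2A radioligand [³H]MSX-2. Potent compounds were tested at 6–7 concentrations spanning 3 orders of magnitude.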

Rattus norvegicus = species: Rattus norvegicus; assay: Selectivity ratio of Ki for adenosine A1 receptor in rat brain cortical membrane to Ki for adenosine A2A receptor in rat brain striatal membrane; assay type: cell membranes; outline: as §3
Mus musculus [7] = assay: Anticonvulsant activity in F1 albino mouse assessed as protection against subcutaneous pentylenetetrazole-induced seizures at 300 mg/kg, ip after 0.25 hrs; assay type: functional, organism-based; design: dose 300 mg/kg; outline: as §1
Mus musculus [8] = assay: Neurotoxicity in F1 albino mouse assessed as minimal motor impairment at 300 mg/kg, ip after 4 hrs by rotorod test; assay type: toxicity, organism-based; design: dose 300 mg/kg, route intraperitoneal; conditions: in vivo; outline: as §1
Mus musculus [9] = assay: Anticonvulsant activity in F1 albino mouse assessed as protection against subcutaneous pentylenetetrazole-induced seizures at 300 mg/kg, ip after 4 hrs; assay type: functional, organism-based; design: dose 300 mg/kg; outline: as §1
Mus musculus [10] = assay: Anticonvulsant activity in F1 albino mouse assessed as protection against maximal electroshock-induced seizures at 300 mg/kg, ip after 1 hr; assay type: functional, organism-based; design: dose 300 mg/kg; outline: as §1
Adenosine receptor A2a [11] = molecular target: Adenosine receptor A2a (Homo sapiens, UniProt P29274); assay: Displacement of [3H]MSX-2 from human recombinant adenosine A2A receptor expressed in CHO cells; assay type: cell-based
[12] = molecular target: T5, Adenosine receptor A2b (Homo sapiens) (UniProt P29275); assay: Displacement of [3H]ZM241385 from human adenosine A2B receptor expressed in CHO cells at 10 uM; assay type: cell-based; outline: as §2
T5 sequence (whole entry): T4 sequence (P29275 whole entry)

Mus musculus [13] = assay: Anticonvulsant activity in F1 albino mouse assessed as protection against maximal electroshock-induced seizures at 300 mg/kg, ip after 4 hrs; assay type: functional, organism-based; design: dose 300 mg/kg; outline: as §1
Mus musculus [14] = assay: Anticonvulsant activity in F1 albino mouse assessed as protection against maximal electroshock-induced seizures at 300 mg/kg, ip after 0.5 hrs; assay type: functional, organism-based; design: dose 300 mg/kg; outline: as §1
[15] = molecular target: T6, Adenosine receptor A3 (Homo sapiens) (UniProt P0DMS8); assay: Displacement of [3H]PSB-11 from human recombinant adenosine A3 receptor expressed in CHO cells at 10 uM; assay type: cell-based; outline: as §2
T6 sequence (whole entry): T3 sequence (P0DMS8 whole entry)

Adenosine receptor A1 [16] = molecular target: T7, Adenosine receptor A1 (Homo sapiens, UniProt P30542); assay: Displacement of [3H]CCPA from human recombinant adenosine A1 receptor expressed in CHO cells; assay type: cell-based
T7 sequence (P30542 whole entry): T1 sequence (whole entry)

Mus musculus [17] = assay: Neurotoxicity in F1 albino mouse assessed as minimal motor impairment at 300 mg/kg, ip after 1 hr by rotorod test; assay type: toxicity, organism-based; design: dose 300 mg/kg, route intraperitoneal; conditions: in vivo; outline: as §1
Mus musculus [18] = assay: Anticonvulsant activity in F1 albino mouse assessed as protection against subcutaneous pentylenetetrazole-induced seizures at 300 mg/kg, ip after 1 hr; assay type: functional, organism-based; design: dose 300 mg/kg; outline: as §1
Adenosine receptor A2a [19] = molecular target: Adenosine receptor A2a (Rattus norvegicus, UniProt P30543); assay: Displacement of [3H]MSX-2 from adenosine A2A receptor in rat brain striatal membrane; assay type: cell membranes
Mus musculus [20] = assay: Anticonvulsant activity in F1 albino mouse assessed as protection against subcutaneous pentylenetetrazole-induced seizures at 300 mg/kg, ip after 0.5 hrs; assay type: functional, organism-based; design: dose 300 mg/kg; outline: as §1
[21] = molecular target: T8, Adenosine receptor A1 (Rattus norvegicus) (UniProt P25099); assay: Displacement of [3H]CCPA from adenosine A1 receptor in rat brain cortical membrane at 25 uM; assay type: cell membranes
T8 sequence (whole entry): T2 sequence (P25099 whole entry)

[22] = molecular target: T5, Adenosine receptor A2b (Homo sapiens); assay: Displacement of [3H]PSB-603 from human recombinant adenosine A2B receptor expressed in CHO cells at 10 uM; assay type: cell-based; outline: as §2
Mus musculus [23] = assay: Neurotoxicity in F1 albino mouse assessed as minimal motor impairment at 300 mg/kg, ip after 0.5 hrs by rotorod test; assay type: toxicity, organism-based; design: dose 300 mg/kg, route intraperitoneal; conditions: in vivo; outline: as §1
Adenosine receptor A2b [24] = molecular target: T4, Adenosine receptor A2b; assay: Displacement of [3H]PSB-603 from human recombinant adenosine A2B receptor expressed in CHO cells; assay type: cell-based; outline: as §2

Adenosine receptor A2a (Rattus norvegicus, UniProt P30543), sequence (P30543 whole entry): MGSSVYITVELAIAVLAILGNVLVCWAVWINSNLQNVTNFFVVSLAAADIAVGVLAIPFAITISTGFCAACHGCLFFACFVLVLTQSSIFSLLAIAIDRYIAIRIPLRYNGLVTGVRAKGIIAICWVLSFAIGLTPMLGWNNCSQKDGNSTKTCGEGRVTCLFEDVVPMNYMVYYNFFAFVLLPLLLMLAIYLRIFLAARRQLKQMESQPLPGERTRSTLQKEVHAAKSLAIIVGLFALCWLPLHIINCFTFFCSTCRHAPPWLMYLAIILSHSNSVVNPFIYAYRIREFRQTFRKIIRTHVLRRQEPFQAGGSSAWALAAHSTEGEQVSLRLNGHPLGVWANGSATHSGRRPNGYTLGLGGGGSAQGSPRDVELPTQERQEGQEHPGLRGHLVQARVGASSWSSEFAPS
Adenosine receptor A2a (Homo sapiens, UniProt P29274), sequence (P29274 whole entry): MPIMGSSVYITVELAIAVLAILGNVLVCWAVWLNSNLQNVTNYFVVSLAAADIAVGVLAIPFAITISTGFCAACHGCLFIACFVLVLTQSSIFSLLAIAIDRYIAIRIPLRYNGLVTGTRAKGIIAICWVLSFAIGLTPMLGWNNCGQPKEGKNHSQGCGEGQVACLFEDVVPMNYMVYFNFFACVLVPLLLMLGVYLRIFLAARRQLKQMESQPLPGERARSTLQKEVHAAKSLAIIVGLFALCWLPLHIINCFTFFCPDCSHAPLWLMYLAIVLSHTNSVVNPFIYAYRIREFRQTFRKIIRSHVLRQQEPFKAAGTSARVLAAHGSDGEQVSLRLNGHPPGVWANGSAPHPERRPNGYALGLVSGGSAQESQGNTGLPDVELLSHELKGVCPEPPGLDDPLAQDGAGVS

Row | SMILES | Activity (Mus musculus [2]) | Activity (Mus musculus [3]) | inhibition [4] [%] | Ki (Adenosine receptor A1 [5]) [µM] | Ki (Adenosine receptor A3) [µM] | Ratio Ki (Rattus norvegicus) | Activity (Mus musculus [7]) | Activity (Mus musculus [8]) | Activity (Mus musculus [9]) | Activity (Mus musculus [10]) | Ki (Adenosine receptor A2a [11]) [µM] | Activity (Mus musculus [13]) | Activity (Mus musculus [14]) | inhibition [15] [%] | Ki (Adenosine receptor A1 [16]) [µM] | Activity (Mus musculus [17]) | Activity (Mus musculus [18]) | Ki (Adenosine receptor A2a [19]) [µM] | Activity (Mus musculus [20]) | inhibition [21] [%] | further results
1 | Cn1c(=O)c2c(nc3n2CCCN3C2CCCCCCC2)n(C)c1=O | inactive | Non-toxic | 17 | ≥ 25 | > 10 | > 44 | inactive | Non-toxic | inactive | inactive | 1.53 | inactive | inactive | 52 | > 10 | Non-toxic | inactive | 0.57 | Active | 33 | Activity (Mus musculus [1]): Non-toxic; Ki (Adenosine receptor A2b [6]): > 10 µM; Ratio Ki (CHO): 3; inhibition [12]: 32%
2 | Cn1c(=O)c2c(nc3n2CCCN3C2CCCCC2)n(C)c1=O | inactive | Non-toxic | 37 | ≥ 25 | > 10 | > 31 | inactive | Non-toxic | inactive | inactive | 1.61 | inactive | inactive | 12 | > 10 | Non-toxic | inactive | 0.81 | Active | 39 | inhibition [22]: 0%; Ratio Ki (CHO): 2; Activity (Mus musculus [23]): Non-toxic; Ki (Adenosine receptor A2b [24]): > 10 µM
3 | Cn1c(=O)c2c(nc3n2CCCN3C2CCCCCC2)n(C)c1=O | inactive | Non-toxic | 41 | > 10 | > 10 | 4 | inactive | Non-toxic | inactive | inactive | 1.16 | inactive | inactive | 6 | > 10 | Non-toxic | inactive | 2.67 | inactive | 4 | inhibition [22]: 0%; Activity (Mus musculus [23]): Non-toxic; Ki (Adenosine receptor A2b [24]): > 10 µM
4 | Cn1c(=O)c2c(nc3n2CCCCN3C2CCC(O)CC2)n(C)c1=O (mixture of isomers) | inactive | Non-toxic |  | ≥ 25 |  | 7 | inactive | Non-toxic | inactive | inactive |  | inactive | inactive |  |  | Non-toxic | inactive | 3.81 | Active | 44 | Activity (Mus musculus [1]): Non-toxic
